The record followed here is ChEMBL document CHEMBL4373727, “Thienopyrimidinone Derivatives That Inhibit Bacterial tRNA (Guanine37-N1)-Methyltransferase (TrmD) by Restructuring the Active Site with a Tyrosine-Flipping Mechanism” (J Med Chem, 2019).

The test system of one series is Streptococcus pneumoniae. Put plainly: Antibacterial activity against Streptococcus pneumoniae ATCC 49619 at 100 uM incubated for 24 hrs. It is filed as functional, organism-based. The method, boiled down:
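Single 100 μM screen in MH medium with 3% defibrinated sheep blood at 37 °C under 5% CO2, ~5×10^5 cells/mL, 24 h.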

In the next series the test system is Staphylococcus aureus. Put plainly: Antibacterial activity against methicillin-resistant Staphylococcus aureus ATCC 43300 at 100 uM incubated for 24 hrs. It is filed as functional, organism-based. The method, boiled down:
(§1)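 Single-concentration growth screen: 100 μM test compound with log-phase bacteria at about 5×10^5 cells/mL. Incubation 24 h at 37 °C. Growth read by OD600 and given as percent of untreated control. MRSA was grown in cation-adjusted Mueller–Hinton broth. M. smegmatis was grown in complete Middlebrook 7H9. Ampicillin and kanamycin served as positive controls.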

The next series concerns Erythrocyte. Description: Hemolytic activity in human RBC at 100 uM measured after 1 hr. The format is ADME, cell-based. Summed up: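 Fresh human RBCs were PBS-washed and resuspended to OD600 24, then mixed 1:1 by volume with compound serially diluted in PBS. Incubated 1 h at 37 °C without shaking and centrifuged at 1000g for 15 min. Triton X-100 served as positive control. Run in triplicate.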

The next series relates to Enterococcus faecalis. Put plainly: Antibacterial activity against Enterococcus faecalis ATCC 51299 at 100 uM incubated for 24 hrs. It is filed as functional, organism-based. Summed up:
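Single-concentration screen in brain heart infusion broth. Log-phase cells at ~5×10^5 cells/mL were grown with 100 μM compound for 24 h at 37 °C. Growth was read as OD600 and expressed as a percentage of untreated wells. DMSO and blank controls were included.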

Series [1] relates to Mycolicibacterium smegmatis. Put plainly: Antibacterial activity against Mycolicibacterium smegmatis MC2 155 at 100 uM incubated for 24 hrs. It is filed as functional, organism-based. The method, boiled down: as §1
The test system of series [2] is Mycobacterium tuberculosis. Put plainly: Antibacterial activity against Mycobacterium tuberculosis ATCC 27294 at 100 uM incubated for 7 days. The format is functional, organism-based.
Series [3] has as its target T1, tRNA (guanine-N(1)-)-methyltransferase (Pseudomonas aeruginosa (strain ATCC 15692 / DSM 22644 / CIP 104116 / JCM14847 / LMG 12228 / 1C / PRS 101 / PAO1), UniProt Q9HXQ1).
T1 sequence (Q9HXQ1 whole entry): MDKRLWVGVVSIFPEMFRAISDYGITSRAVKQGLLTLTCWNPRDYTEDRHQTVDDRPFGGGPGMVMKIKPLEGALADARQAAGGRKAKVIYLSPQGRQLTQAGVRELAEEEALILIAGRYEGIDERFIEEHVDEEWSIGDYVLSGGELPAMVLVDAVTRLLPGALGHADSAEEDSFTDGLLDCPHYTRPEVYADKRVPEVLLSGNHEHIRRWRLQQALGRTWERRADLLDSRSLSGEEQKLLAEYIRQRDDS
Put plainly: Inhibition of Pseudomonas aeruginosa tRNA (guanine(37)-N1)-methyltransferase (Leu5 to Asp25 residues) expressed in Escherichia coli BL21 (DE3) Rosetta T1R cells assessed as reduction in S-adenosyl-L-homocysteine production preincubated for 15 mins followed by 1.5 uM of tRNALeu(CAG) substrate and SAM addition and measured after 45 mins by MTase-Glo assay. The method, boiled down:
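MTase-Glo luminescence assay. 8 nM TrmD preincubated 15 min at ambient temperature with serially diluted inhibitor (0–500 μM) in 50 mM Tris-HCl pH 8.0, 80 mM NaCl, 1 mM MgCl2, 0.5 mM DTT, 0.01% Triton X-100. Reaction with 2 μM SAM and tRNALeu(CAG), 45 min at 37 °C. Detection 30 min in the dark, SAH read against a standard curve. IC50 by nonlinear regression. Two independent experiments in duplicate.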

For series [4], the target named is T2, tRNA (guanine-N(1)-)-methyltransferase (Pseudomonas aeruginosa (strain ATCC 15692 / DSM 22644 / CIP 104116 / JCM14847 / LMG 12228 / 1C / PRS 101 / PAO1)) (UniProt Q9HXQ1).
T2 sequence (whole entry): T1 sequence (Q9HXQ1 whole entry)
Description: Binding affinity to Pseudomonas aeruginosa tRNA (guanine(37)-N1)-methyltransferase (Leu5 to Asp25 residues) expressed in Escherichia coli BL21 (DE3) Rosetta T1R cells assessed as thermal stabilization of protein by measuring change in melting temperature at 0.1 mM by SYPRO orange based thermal shift assay. Summed up: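 Thermal shift: 4 μM TrmD with 5× SYPRO Orange and ligand in 50 mM Tris-HCl pH 8, 150 mM NaCl, 1 mM MgCl2, 1 mM DTT, 0.05% Tween-20. Buffer-only control. Heated from 25 to 95 °C in a real-time PCR instrument, and Tm taken as the unfolding midpoint. Ligand levels: SAH 2 mM, inhibitors 0.1 mM.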

The structures appear in SMILES notation. Calls of active or inactive are those of the source. Unless noted, the calls are words filed in the database; no cut-off is given here.

As for `CCCCNCc1ccc(CNC(=O)c2csc3nc[nH]c(=O)c23)cc1`, the result (with Streptococcus pneumoniae; with Staphylococcus aureus; with Enterococcus faecalis; in series [1]; in series [2]) was inactive. The Activity result with Erythrocyte was “Non-Toxic”. Moreover, the IC50 – broadly, the midpoint of a concentration-inhibition curve – in series [3] turned out to be 150 nM.
Consider `CCN(Cc1ccc(CNC(=O)c2csc3nc[nH]c(=O)c23)cc1)C1CCCCC1`, for which the outcome (in the series on Streptococcus pneumoniae; in the series on Staphylococcus aureus; in the series with Enterococcus faecalis; in series [1]; in series [2]) was inactive. The Activity entry with Erythrocyte is “Non-Toxic”. Also, the half-maximal inhibitory concentration (IC50) in series [3] is 490 nM.
As for `CCCCCCCCN(CC)Cc1ccc(CNC(=O)c2csc3nc[nH]c(=O)c23)cc1`, the outcome (with Streptococcus pneumoniae; with Staphylococcus aureus; in the series with Enterococcus faecalis; in series [1]; in series [2]) was inactive. In series [3], the IC50 is 370 nM.
In the case of `O=C(NCc1ccc(CNC23CC4CC(CC(C4)C2)C3)cc1)c1csc2nc[nH]c(=O)c12`, the result (in the series on Streptococcus pneumoniae; in the series on Staphylococcus aureus; with Enterococcus faecalis; in series [1]; in series [2]) was inactive. The Activity entry in the series on Erythrocyte is “Non-Toxic”. Besides, the IC50 in series [3] was 720 nM.
Take `O=C(NCc1ccc(CN2CCCCC2)cc1)c1csc2nc[nH]c(=O)c12`: the result (in the series with Streptococcus pneumoniae; in the series on Staphylococcus aureus; in the series with Enterococcus faecalis; in series [1]; in series [2]) was inactive. In addition, in the series on Erythrocyte, the Activity result was “Non-Toxic”. The IC50 in series [3] was 1100 nM.
Regarding `O=C(NCc1ccc(CNCc2ccccc2)cc1)c1csc2nc[nH]c(=O)c12`, the outcome (with Streptococcus pneumoniae; in the series with Staphylococcus aureus; in the series with Enterococcus faecalis; in series [1]; in series [2]) was inactive. Further, the Activity result with Erythrocyte is “Non-Toxic”. The concentration for half-maximal inhibition (IC50) in series [3] was 130 nM.
Take `O=C(NCc1ccc(CNCCOCCO)cc1)c1csc2nc[nH]c(=O)c12`: the outcome (in the series with Streptococcus pneumoniae; in the series on Staphylococcus aureus; with Enterococcus faecalis; in series [1]; in series [2]) was inactive. In addition, in the series with Erythrocyte, the Activity result was “Non-Toxic”. In series [3], the IC50 came to 110 nM.
As for `CCN(CC)Cc1ccc(CNC(=O)c2csc3nc[nH]c(=O)c23)cc1`, the result (in the series on Streptococcus pneumoniae; in the series with Staphylococcus aureus; with Enterococcus faecalis; in series [1]; in series [2]) was inactive. Besides, in the series with Erythrocyte, the Activity entry is “Non-Toxic”. Moreover, the IC50 in series [3] came to 730 nM.
In the case of `O=C(NCc1ccc(CN2CCOCC2)cc1)c1csc2nc[nH]c(=O)c12`, the outcome (in the series with Streptococcus pneumoniae; with Staphylococcus aureus; in the series with Enterococcus faecalis; in series [1]; in series [2]) was inactive. Also, the Activity result with Erythrocyte was “Non-Toxic”. Besides, the IC50 in series [3] amounted to 3000 nM.
Regarding `CCCCCNCc1ccc(CNC(=O)c2csc3nc[nH]c(=O)c23)cc1`, the outcome (with Streptococcus pneumoniae; in the series with Staphylococcus aureus; in the series with Enterococcus faecalis; in series [1]; in series [2]) was inactive. For the same compound, in the series with Erythrocyte, the Activity result was “Non-Toxic”. Further, the IC50 in series [3] stood at 85 nM.
On to `CCCCCCN(Cc1ccccc1)Cc1ccc(CNC(=O)c2csc3nc[nH]c(=O)c23)cc1`, for which the result (with Streptococcus pneumoniae; with Staphylococcus aureus; with Enterococcus faecalis; in series [1]; in series [2]) was inactive. The IC50 in series [3] turned out to be 2200 nM.
As to `CCN(Cc1ccccc1)Cc1ccc(CNC(=O)c2csc3nc[nH]c(=O)c23)cc1`, the outcome (in the series with Streptococcus pneumoniae; in the series with Staphylococcus aureus; in the series on Enterococcus faecalis; in series [1]; in series [2]) was inactive. Besides, the Activity entry with Erythrocyte is recorded as “Non-Toxic”. Besides, in series [3], the 50% inhibitory concentration (IC50) was 2200 nM.
As for `CCOCCOCCNCc1ccc(CNC(=O)c2csc3nc[nH]c(=O)c23)cc1`, the result (in the series on Streptococcus pneumoniae; in the series on Staphylococcus aureus; in the series on Enterococcus faecalis; in series [1]; in series [2]) was inactive. Moreover, the IC50 in series [3] was found to be 210 nM.
Turning to `CCCCCCCCN(Cc1ccccc1)Cc1ccc(CNC(=O)c2csc3nc[nH]c(=O)c23)cc1`, the outcome (in the series on Streptococcus pneumoniae; with Staphylococcus aureus; in the series on Enterococcus faecalis; in series [1]; in series [2]) was inactive. In the series with Erythrocyte, the Activity entry is listed as “Non-Toxic”. The IC50 in series [3] came out at 12000 nM.
Turning to `CCCCCCCCNCc1ccc(CNC(=O)c2csc3ncnc(OCc4ccc(N=[N+]=[N-])cc4)c23)cc1`, the ΔTm – broadly, the change in melting temperature against a reference sample – in series [4] was 1 to 2 °C. In addition, the IC50 in series [3] amounted to 1800 nM.
With `O=C(NCc1ccc(CNC2CCCCC2)cc1)c1csc2nc[nH]c(=O)c12`, the result (in the series on Streptococcus pneumoniae; in the series on Staphylococcus aureus; in the series with Enterococcus faecalis; in series [1]; in series [2]) was inactive. In addition, the Activity entry with Erythrocyte is given as “Non-Toxic”. Moreover, in series [3], the 50% inhibitory concentration (IC50) came out at 790 nM.
